The results in this text go back to ChEMBL document CHEMBL1909580, “Branched-chain C-cyano pyranonucleosides: synthesis of 3'-C-cyano & 3'-C-cyano-3'-deoxy pyrimidine pyranonucleosides as novel cytotoxic agents” (Eur J Med Chem, 2011).

Activity calls are given as the source filed them. No cut-off for these calls is given here.

Test [1] concerns L1210. The test can be described thus: Cytostatic activity against mouse L1210 cells. It is filed as functional, cell-based. The gist of the method: (§1)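 Cell proliferation was measured with the test agents present. IC50 is the concentration giving 50% inhibition of proliferation, given as the mean ± S.D. of 2–3 independent experiments.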
The subject of test [2] is Vesicular stomatitis virus. The test can be described thus: Antiviral activity against VSV infected in human HeLa cells assessed as inhibition of virus-induced cytopathicity at 100 uM. It is filed as functional, organism-based. An outline of the steps:
(§2)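 Confluent cell monolayers were infected with 100 CCID50 of virus (1 CCID50 infects 50% of cultures) in the presence of varying concentrations of test compound. Virus-induced cytopathicity was scored once it was complete in the untreated infected controls.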

In test [3] the test system is Coxsackievirus B4. The test can be described thus: Antiviral activity against Coxsackievirus B4 infected in african green monkey Vero cells assessed as inhibition of virus-induced cytopathicity at 100 uM. In kind it is functional, organism-based. An outline of the steps:
(§3)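 Confluent cell monolayers in microtiter plates were inoculated with 100 CCID50 of virus in the presence of varying test concentrations. 1 CCID50 is the virus dose infecting 50% of cultures. Cytopathicity was scored once it was complete in untreated virus-infected controls.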
On the technique in general: Damage to the host cells serves as the signal in cytopathic effect assays.

Test [4] concerns Influenza A virus. The test can be described thus: Antiviral activity against influenza A virus H3N2 infected in MDCK cells assessed as inhibition of virus-induced cytopathicity at 100 uM. In kind it is functional, organism-based. An outline of the steps:
as §2

Test [5] has as its system Feline coronavirus. The test can be described thus: Antiviral activity against Feline coronavirus infected in feline CRFK cells assessed as inhibition of virus-induced cytopathicity at 100 uM. In kind it is functional, organism-based. An outline of the steps:
as §3

Test [6] deals with HeLa. The test can be described thus: Cytostatic activity against human HeLa cells. In kind it is functional, cell-based. The gist of the method: as §1
For test [7], the system named is Human alphaherpesvirus 2. The test can be described thus: Antiviral activity against HSV2 infected in human HEL cells assessed as inhibition of virus-induced cytopathicity at 100 uM. In kind it is functional, organism-based. The gist of the method:
as §3

Test [8] deals with Felid alphaherpesvirus 1. The test can be described thus: Antiviral activity against Feline herpesvirus infected in […] cells assessed as inhibition of virus-induced cytopathicity at 100 uM. In kind it is functional, organism-based.
The subject of test [9] is CCRF-CEM. Kind of test: Cytostatic activity against human CEM cells. In kind it is functional, cell-based. An outline of the steps: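 Uninfected CEM cells were run in parallel with the HIV assay for 4 days at 37 °C. IC50 is the concentration inhibiting cell proliferation by 50%, given as the mean ± S.D. of 2–3 independent experiments.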
Test [10] concerns Vesicular stomatitis virus. The test can be described thus: Antiviral activity against VSV infected in human HEL cells assessed as inhibition of virus-induced cytopathicity at 100 uM. In kind it is functional, organism-based. An outline of the steps: as §2
In test [11] the test system is Influenza B virus. Kind of test: Antiviral activity against influenza B virus infected in MDCK cells assessed as inhibition of virus-induced cytopathicity at 100 uM. In kind it is functional, organism-based. The gist of the method: as §2
Test [12] concerns Human respirovirus 3. The test can be described thus: Antiviral activity against Parainfluenza 3 virus infected in african green monkey Vero cells assessed as inhibition of virus-induced cytopathicity at 100 uM. In kind it is functional, organism-based. The gist of the method: as §3
The subject of test [13] is Human immunodeficiency virus 2. The test can be described thus: Antiviral activity against HIV-2 ROD infected in CEM cells assessed as inhibition of virus-induced cytopathicity at 100 uM. It is filed as functional, organism-based. Conditions: ISOLATE ROD, CCRF-CEM. The gist of the method: (§4)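 Virus stocks were titrated in CEM cells as CCID50. CEM cells at ~3 × 10^5 cells/ml were infected with ~100 CCID50 and immediately added to wells holding various test concentrations. After 4 days at 37 °C, giant cell formation was scored microscopically.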

Test [14] concerns Human alphaherpesvirus 1. The test can be described thus: Antiviral activity against HSV1 infected in human HEL cells assessed as inhibition of virus-induced cytopathicity at 100 uM. It is filed as functional, organism-based. The gist of the method: as §3
In test [15] the test system is Mammalian orthoreovirus 1. Kind of test: Antiviral activity against Reovirus1 infected in african green monkey Vero cells assessed as inhibition of virus-induced cytopathicity at 100 uM. It is filed as functional, organism-based. The gist of the method:
as §3

Test [16] concerns Human immunodeficiency virus 1. The test can be described thus: Antiviral activity against HIV1 3B infected in CEM cells assessed as inhibition of virus-induced cytopathicity at 100 uM. The settings on record: CCRF-CEM. In kind it is functional, organism-based. The gist of the method:
as §4

Test [17] relates to Vaccinia virus. The test can be described thus: Antiviral activity against Vaccinia virus infected in human HEL cells assessed as inhibition of virus-induced cytopathicity at 100 uM. It is filed as functional, organism-based. The settings on record: Orthopoxvirus vaccinia. The gist of the method:
as §2

Test [18] has as its system Coxsackievirus B4. Kind of test: Antiviral activity against Coxsackievirus B4 infected in human HeLa cells assessed as inhibition of virus-induced cytopathicity at 100 uM. It is filed as functional, organism-based. An outline of the steps:
as §3

Test [19] deals with Punta Toro virus. Kind of test: Antiviral activity against Punta Toro virus infected in african green monkey Vero cells assessed as inhibition of virus-induced cytopathicity at 100 uM. It is filed as functional, organism-based. The gist of the method: as §3
For test [20], the system named is Influenza A virus. The test can be described thus: Antiviral activity against influenza A virus H1N1 infected in MDCK cells assessed as inhibition of virus-induced cytopathicity at 100 uM. In kind it is functional, organism-based. An outline of the steps:
as §2

The subject of test [21] is Respiratory syncytial virus. The test can be described thus: Antiviral activity against RSV infected in human HeLa cells assessed as inhibition of virus-induced cytopathicity at 100 uM. In kind it is functional, organism-based. An outline of the steps:
as §3

In the case of `N#C[C@H]1[C@@H](O)[C@H](n2ccc(N)nc2=O)O[C@H](CO)[C@H]1O`, the IC50 in test [1], in [6] and in test [9] was above 750 µM each time. Further, the inhibition result in [2], in test [3], in test [4], in test [5], in test [7] and in test [8] was “inactive” each time. Moreover, the inhibition entry in test [10], in test [11], in [12], in test [13], in [14] and in test [15] was “inactive” throughout. In addition, the inhibition entry in test [16], in test [17], in [18], in [19], in test [20] and in [21] was “inactive” throughout.

The term IC50 denotes the concentration that inhibits the measured activity by half.
